Screens: PubChem, The Scripps Research Institute Molecular Screening Center
ZTA DNA inh – counter-screen for EBNA-1 inhibitors: inhibitors of Epstein-Barr virus ZTA; P03206; ZTA-DNA binding, fluorescence polarization; inhibition, % at 11 µM; hit rate 0.15% among 320,000; in the data active means inhibition above about 33%
Target sequence (P03206 whole entry, looked up): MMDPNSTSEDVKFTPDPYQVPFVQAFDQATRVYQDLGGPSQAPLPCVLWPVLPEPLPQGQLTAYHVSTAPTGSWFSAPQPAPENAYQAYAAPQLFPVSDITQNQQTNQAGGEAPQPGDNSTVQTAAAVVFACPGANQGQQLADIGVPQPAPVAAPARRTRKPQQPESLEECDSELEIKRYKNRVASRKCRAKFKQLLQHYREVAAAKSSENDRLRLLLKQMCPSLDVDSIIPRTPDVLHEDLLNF
EBNA-1 inhibitor – EBNA-1 DNA-binding inhibitors, primary screen, biochemical, fluorescence polarization. hit rate 0.34% among 300,000. AID 1950, 2009. inhibition, % at 14.8 µM; in the data active means inhibition above about 28%
core dimer inh – inhibitors of HCV core protein dimerization, primary screen, biochemical, TR-FRET, high-throughput; TR-FRET GST/Flag-core106 dimerization, 1536-well; inhibition, % at 5 µM; hit rate 0.33% among 300,000; AID 1899, 2009;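 active means inhibition above the mean of all tested compounds plus 3 SD, set per screening campaign, cut at about 45% in these data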
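test system = GST/Flag-tagged HCV core106 proteins | probe or stimulus = Eu donor and XL665 acceptor anti-tag antibodies | times = compound-protein-antibody incubation 4 h at 22.5 °C | signal = TR-FRET, excitation 340 nm, emission 617 and 671 nm | measure = percent inhibition of core106 dimerization signal | controls = wells lacking GST-core106 and wells with excess unlabelled core106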
HCV NS3 hel inh – inhibitors of HCV NS3 helicase, primary screen, biochemical, Cy5 molecular beacon fluorescence. NS3 helicase DNA unwinding. inhibition, % at 10.9 µM. hit rate 0.56% among 290,000. AID 1800, 2009;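 active means inhibition above the mean of all tested compounds plus 3 SD, set per campaign, cut at about 35% in these data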;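 further: 0% = DMSO wells and 100% = thioflavine S control wells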
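test system = hepatitis C virus NS3 helicase domain fragment enzyme | reagent = annealed dual-labelled DNA beacon duplex, ATP-started | times = 1 h at 25 °C | detection = Cy5 fluorescence, 0 and 60 min reads | read-out basis = percent inhibition from t60/t0 fluorescence ratio | control set = DMSO and thioflavine S | replication = one well per compound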
Numbers without * were called inactive; i = inactive; · = no result given. An excerpt weighted towards active compounds, which were near 1.2% of everything screened.

SMILES | ZTA DNA inh | EBNA-1 inhibitor | core dimer inh | HCV NS3 hel inh
COc1cc(/C=C2/SC(=S)N(Cc3ccccc3)C2=O)cc(Cl)c1O | -1 | -20 | 8 | 48*
COc1ccc(-c2cc(-c3ccccc3)c(C#N)c(SCC(=O)Nc3ncc(C)s3)n2)cc1 | 17 | 12 | 56* | 4
Cc1ccc(N(CC(=O)NCc2ccccc2Cl)S(=O)(=O)c2c(C)noc2C)cc1 | -5 | -6 | 3 | -23
C=CCn1c(SCC(=O)Nc2sc3c(c2C#N)CCC3)nnc1C1COc2ccccc2O1 (stereo not drawn) | 4 | 7 | 47* | 9
Cc1cc(C)c2c(c1)[C@@H]1C=CC[C@@H]1[C@H](c1ccc(S(=O)(=O)N3CCOCC3)cc1)N2 | 1 | -4 | 84* | 16
Cc1ccc(-c2cc(C(=O)N3CCN(c4ccc(F)cc4)CC3)c3ccccc3n2)o1 | 9 | 0 | 49* | 18
Cc1ccc(CNC(=O)c2cc3c(=O)n4ccccc4nc3n(Cc3ccco3)c2=N)cc1 | -8 | -1 | 29 | ·
CCN(CC)S(=O)(=O)c1ccc(N2CCOCC2)c(NC(=O)c2c3c(nc4ccccc24)CCC3)c1 | 0 | -5 | 77* | 4
S=C1NC2=C(CCCC2=C2SCCS2)C(c2ccccc2)N1 (stereo not drawn) | 9 | 8 | 46* | 12
CCOc1cccc(=O)c2c(C)n(-c3ccc(C(=O)O)cc3)c(C)c12 | 41* | 7 | -4 | 22
COc1ccc(-c2nn(-c3ccccc3)cc2/C=C(/C#N)C(N)=O)cc1[N+](=O)[O-] | 0 | 5 | 47* | 4
CCOc1ccc(C(C)=O)cc1CSc1nnc(-c2ccoc2C)n1N | 0 | -12 | 46* | 17
COc1ccc(C(=O)NCC(=O)OCC(=O)N2CCC(C)CC2)cc1OC | -13 | -10 | -4 | 3
O=C(Cc1coc2ccc3ccccc3c12)N1CCN(c2ncccn2)CC1 | 1 | 0 | 53* | 2
CCOC(=O)C(=CNc1ccccc1Cl)C(=O)OCC | · | · | · | 1
COc1ccc(/C=C2\CN(Cc3ccccc3)C/C(=C\c3ccc(OC)cc3)C2=O)cc1 | 17 | 6 | 6 | -3
O=C(CSc1ncn[nH]1)N1c2ccccc2Sc2ccccc21 | -5 | -7 | -1 | -8
Cc1ccc2c(c1)c1c3n2CCN(C(=O)C2CC2)C3CCC1 (stereo not drawn) | -8 | 4 | -8 | 0
CNC(=O)CSc1nc2sccc2c(=O)n1-c1ccccc1 | 10 | 2 | 29 | 2
Cc1ccc2c(c1)c1c3n2CC(=C2C(=O)OC(C)(C)OC2=O)NC3CCC1 (stereo not drawn) | -1 | 12 | 46* | 6
C#CCOc1c(Br)cc(/C=C2/C(=O)ON=C2C)cc1OCC | -18 | 2 | 7 | 4
O=C(CCN1C(=O)/C(=C/c2ccccc2)SC1=S)Nc1ccccn1 | 7 | 11 | 8 | 35
C#CCOCCOCCOCCNc1nc(N2CCN(C(=O)CCCCCCCCCCNC(=O)[C@H](CO)n3cc(CCCCCN)nn3)CC2)nc(N2CCN(C(=O)CCCCCCCCCCNC(=O)[C@H](CCCN=C(N)N)n3cc(C[C@@H](C)CC)nn3)CC2)n1 | 105* | 13 | 15 | ·
CC(C)COc1cccc(-c2cc(C(=O)N/N=C/c3ccncc3)c3ccccc3n2)c1 | · | · | · | -11
CCOc1ccc(NC(=O)/C(C=Nc2ccccc2)=C(\C)O)cc1 | -4 | -14 | -5 | -8
SMILES | ZTA DNA inh | EBNA-1 inhibitor | core dimer inh | HCV NS3 hel inh
O=C(Nc1ccc(Nc2ccncc2)cc1)c1ccc(Nc2ccnc3ccc([N+](=O)[O-])cc23)cc1[N+](=O)[O-] | -12 | -8 | 62* | -30
CN(NC1OC(=O)c2ccccc21)c1ccccc1[N+](=O)[O-] (stereo not drawn) | 2 | 9 | 1 | 6
O=C(NCC1OCCc2ccccc21)c1ccc(NC(=O)c2cccc(Br)c2)cc1 (stereo not drawn) | -12 | 30* | 2 | -7
COc1ccccc1C(C)Nc1nc(-c2cccnc2)nc2ccccc12 (stereo not drawn) | 14 | 8 | 16 | -12
CN(CC(=O)NCc1ccncc1)S(=O)(=O)c1ccc2ccccc2c1 | 5 | 5 | -2 | 1
O=C(Cc1cccc2ccccc12)N1CCN(c2ncccn2)CC1 | -13 | -11 | 2 | 3
CC1Cc2ccccc2N1Cc1nc2cc(Cl)ccc2c(=O)[nH]1 (stereo not drawn) | -20 | -11 | 72* | 3
CCOC(=O)[C@H]1[C@H]2COc3ccc(Br)cc3[C@@H]2N2C(=O)CN(Cc3ccccc3)C(=O)[C@@]12C | -13 | · | · | ·
CN(CC(=O)Nc1sccc1C#N)C1CCCCC1 | -2 | -3 | 51* | 16
Cc1cc(Cl)ccc1OCC(=O)Nc1cccnc1 | 1 | 0 | -4 | 6
C/C=C\C=C\C(=O)N1CC2(CC(c3cccc(NC(=O)COc4ccc(Cl)cc4)c3)=NO2)C[C@H]1C(N)=O (stereo partly drawn) | 9 | -4 | 47* | ·
COc1ccc(CC(=O)Nc2ccccc2C(=O)N2CCCC2)cc1 | -27 | 2 | 0 | -6
Brc1cc(Br)c2ncnc(N3CCCCC3)c2c1 | -1 | -1 | 61* | 2
Cc1ccc(NC2CCCN(C(=O)CSc3ccccn3)C2)cc1C (stereo not drawn) | · | · | · | -6
c1ccc(NC2=Nc3cccc4cccc2c34)cc1 | 1 | 6 | -12 | -6
Cc1oc(C)c2c(=O)ccc3c(c12)OC(N)=C(C#N)C3c1ccccc1 (stereo not drawn) | -6 | -8 | 16 | 29
CSc1nsc(SCC(=O)Nc2nc3ccc(C)cc3s2)n1 | 10 | 32* | 1 | 2
Cc1cccc(C)c1NC(=O)CSc1nnc(-c2ccco2)c(-c2ccco2)n1 | 2 | -2 | 72* | 36
CCOc1cc(/C=C2\C(=O)N(c3nc(-c4ccc(Br)cc4)cs3)N=C2c2ccccc2)ccc1O | -5 | 7 | 55* | 20
Cc1c(NS(=O)(=O)c2cc(Br)cc3c2N(C(=O)C2CC2)CC3)c(=O)n(-c2ccccc2)n1C | 8 | 14 | 9 | 7
Cn1c(N)c(C(=O)COC(=O)CSc2ccc3ccccc3c2)c(=O)n(C)c1=O | -21 | -4 | -1 | -3
CCCCNC(=O)CSc1nnc(-c2cccc(S(=O)(=O)N3CCOCC3)c2)o1 | 0 | · | · | ·
O=C(O)c1cc(Cl)ccc1-c1ccc(/C=C/c2cc(C(F)(F)F)[nH]c(=O)n2)o1 | 53* | 43* | 12 | 35
N#Cc1ccccc1CSc1nc2ccc(NC(=O)c3ccccc3C(=O)O)cc2s1 | 7 | 5 | 47* | -5
CCOc1ccc(N2CSC3=C(C#N)C(c4ccco4)CC(=O)N3C2)cc1 (stereo not drawn) | 9 | 1 | 78* | 14
